Activity calls are given as the source filed them. No cut-off for these calls is given here.
How the values were obtained:
[1] = target: T1, Protein-glutamine gamma-glutamyltransferase (Homo sapiens) (UniProt P21980); assay: Inhibition of recombinant human TG2 expressed in Escherichia coli assessed as Kinact using Cbz-Glu(gamma-p-nitrophenyl ester)Gly (AL5) as substrate by colorimetric assay
T1 sequence (whole entry): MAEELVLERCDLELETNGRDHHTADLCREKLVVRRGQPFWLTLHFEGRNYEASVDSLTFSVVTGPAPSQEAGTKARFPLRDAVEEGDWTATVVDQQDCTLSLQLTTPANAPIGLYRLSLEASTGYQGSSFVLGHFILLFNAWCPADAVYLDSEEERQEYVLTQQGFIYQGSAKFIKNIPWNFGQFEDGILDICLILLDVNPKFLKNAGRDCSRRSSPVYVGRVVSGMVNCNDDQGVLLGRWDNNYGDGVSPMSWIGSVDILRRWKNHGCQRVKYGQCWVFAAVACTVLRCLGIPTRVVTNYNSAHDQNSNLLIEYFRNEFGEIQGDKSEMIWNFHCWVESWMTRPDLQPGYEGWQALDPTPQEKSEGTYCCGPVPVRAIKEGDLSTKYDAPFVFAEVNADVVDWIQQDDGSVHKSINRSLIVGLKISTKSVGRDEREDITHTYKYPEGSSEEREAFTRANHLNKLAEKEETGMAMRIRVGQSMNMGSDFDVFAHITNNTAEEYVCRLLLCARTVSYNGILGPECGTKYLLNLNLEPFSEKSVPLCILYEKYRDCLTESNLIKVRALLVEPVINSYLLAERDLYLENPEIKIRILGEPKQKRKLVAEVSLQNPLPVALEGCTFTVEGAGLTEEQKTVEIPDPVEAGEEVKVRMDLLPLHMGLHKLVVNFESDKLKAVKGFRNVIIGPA
Method in brief: (§1)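 Kitz–Wilson conditions, triplicate, 25 °C: 50 mM MOPS pH 6.9, 7.5 mM CaCl2, 100 μM AL5, inhibitor 0.5–900 μM (varies by inhibitor), DMSO ≤5% v/v final; started with 5 mU/mL TG2; p-nitrophenolate read at 405 nm for 20 min. Mono-exponential fits give kobs; kobs vs [I] fitted to saturation model with α = 1+[S]/KM (KM 10 μM), giving kinact and KI; double reciprocal if unsaturated.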

[2] = target: T1, Protein-glutamine gamma-glutamyltransferase (Homo sapiens); assay: Inhibition of recombinant human TG2 expressed in Escherichia coli assessed as Kinact/Ki ratio using Cbz-Glu(gamma-p-nitrophenyl ester)Gly (AL5) as substrate by colorimetric assay; method in brief: as §1
[3] = target: T2, Protein-glutamine gamma-glutamyltransferase (Homo sapiens, UniProt P21980); assay: Inhibition of recombinant human TG2 expressed in Escherichia coli assessed as inhibition constant using Cbz-Glu(gamma-p-nitrophenyl ester)Gly (AL5) as substrate by colorimetric assay; method in brief: as §1
T2 sequence (P21980 whole entry): T1 sequence (whole entry)

[4] = target: T1, Protein-glutamine gamma-glutamyltransferase (Homo sapiens); assay: Inhibition of GTP binding to recombinant human TG2 expressed in Escherichia coli incubated for 30 mins by GTP-gamma-S BODIPY assay

Structure (SMILES)	Kinact [1]	Ratio [2]	Ki [3]	inhibition [4]
C=CC(=O)NCCCCCC(=O)N1CCN(C(=O)c2cccc3ccccc23)CC1	0.46 min⁻¹	4.2 10^3/M/min	109 µM	–
C=CC(=O)NCC(=O)N1CCN(S(=O)(=O)c2cccc3ccccc23)CC1	0.7 min⁻¹	108 10^3/M/min	6.51 µM	Active
C=CC(=O)NCCCCC(=O)N1CCN(S(=O)(=O)c2cccc3c(N(C)C)cccc23)CC1	0.55 min⁻¹	13.1 10^3/M/min	42 µM	–
C=CC(=O)NCCCCCC(=O)N1CCN(C(=O)C23CC4CC(CC(C4)C2)C3)CC1	0.36 min⁻¹	9.5 10^3/M/min	38 µM	–
C=CC(=O)NCCCCC(=O)N1CCN(C(=O)c2cccc3ccccc23)CC1	0.44 min⁻¹	3.1 10^3/M/min	142 µM	–
C=CC(=O)NCC(=O)N1CCN(C(=O)c2cccc3ccccc23)CC1	0.69 min⁻¹	27.5 10^3/M/min	25 µM	Active
C=CC(=O)NCCC(=O)N1CCN(C(=O)c2cccc3ccccc23)CC1	0.13 min⁻¹	2.4 10^3/M/min	51.6 µM	–
C=CC(=O)NCC(=O)N1CCN(C(=O)C23CC4CC(CC(C4)C2)C3)CC1	1.34 min⁻¹	412 10^3/M/min	3.2 µM	Active
C=CC(=O)NCCC(=O)N1CCN(S(=O)(=O)c2cccc3c(N(C)C)cccc23)CC1	0.25 min⁻¹	3.9 10^3/M/min	64.5 µM	–
C=CC(=O)NCCCC(=O)N1CCN(C(=O)c2cccc3ccccc23)CC1	0.45 min⁻¹	3.3 10^3/M/min	134 µM	–

Next, values leading:

Kinact [1]	Ratio [2]	Ki [3]	inhibition [4]	Structure (SMILES)
0.19 min⁻¹	41.9 10^3/M/min	4.5 µM	–	C=CC(=O)NCCCCC(=O)N1CCN(C(=O)C23CC4CC(CC(C4)C2)C3)CC1
0.23 min⁻¹	8.6 10^3/M/min	27.4 µM	–	C=CC(=O)NCCCCCC(=O)N1CCN(S(=O)(=O)c2cccc3c(N(C)C)cccc23)CC1
0.54 min⁻¹	7.3 10^3/M/min	74.2 µM	–	C=CC(=O)NCCCC(=O)N1CCN(S(=O)(=O)c2cccc3c(N(C)C)cccc23)CC1
2.25 min⁻¹	1510 10^3/M/min	1.49 µM	Active	C=CC(=O)NCC(=O)N1CCN(S(=O)(=O)c2cccc3c(N(C)C)cccc23)CC1

Reference: ChEMBL document CHEMBL5104118, “Structure-activity relationships of hydrophobic alkyl acrylamides as tissue transglutaminase inhibitors” (RSC Med Chem, 2022)
